We go through two compounds from ChEMBL document CHEMBL5252546, “Salutaxel, a Conjugate of Docetaxel and a Muramyl Dipeptide (MDP) Analogue, Acts as Multifunctional Prodrug That Inhibits Tumor Growth and Metastasis” (J Med Chem, 2018).

The structures appear in SMILES notation. The source made the active and inactive calls. No cut-off for these calls is given here.

For data set [1], the system named is 4T1. The data set is described as follows: Antitumor activity against mouse 4T1 cells xenografted with BALB/c mouse assessed as decrease in lung metastasis at 4 mg/kg,iv administrated once per week for 4 weeks. Format: functional, organism-based.
For data set [2], the system named is 4T1. The data set is described as follows: Antitumor activity against mouse 4T1 cells xenografted with BALB/c mouse assessed as decrease in tumor weight at 4 mg/kg,iv administrated once per week for 4 weeks. Type of data set: functional, organism-based.
Data set [3] can be described thus: Toxicity in BALB/c mouse xenografted with mouse 4T1 cells assessed as decrease in body weight at 4 mg/kg,iv administrated with docetaxel combination once per week for 4 weeks. Format: organism-based. Particulars: in vivo, 672 h. The essentials: (§1)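 4T1 mammary fat-pad model in BALB/c mice. Doxorubicin (4 mg/kg) was given alone or co-administered with the conjugate or its parent taxane, with iv saline vehicle. Readouts were body weight, tumour volume, tumour weight, lung metastatic nodules and lung metastasis score. Mean ± SEM, n = 10; ANOVA and Student's t test.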

Data set [4] is described as follows: Toxicity in BALB/c mouse xenografted with mouse 4T1 cells assessed as decrease in body weight at 4 mg/kg,iv administrated combination with compound 3 once per week for 4 weeks. Format: organism-based. Particulars: in vivo, 672 h. Summed up: as §1
Data set [5] is described as follows: Toxicity in BALB/c mouse xenografted with mouse 4T1 cells assessed as decrease in body weight at 4 mg/kg,iv administrated once per week for 4 weeks. Type of data set: organism-based. Particulars: in vivo, 672 h.
In data set [6] the test system is 4T1. Kind of data set: Antitumor activity against mouse 4T1 cells implanted in BALB/c mouse assessed as decrease in lung metastasis at 5 to 20 mg/kg,iv administrated once per week for 4 weeks by H and E staining based assay. Particulars: dose 5-20 mg/kg. Format: functional, organism-based.
Data set [7] has as its system 4T1. Kind of data set: Antitumor activity against mouse 4T1 cells implanted in BALB/c mouse assessed as decrease in lung injury at 5 to 20 mg/kg,iv administrated once per week for 4 weeks by H and E staining based assay. Type of data set: functional, organism-based. Particulars: dose 5-20 mg/kg.
Data set [8] concerns 4T1. The data set is described as follows: Antitumor activity against mouse 4T1 cells implanted in BALB/c mouse assessed as decrease in lung Ly-6G expression level at 5 to 20 mg/kg,iv administrated once per week for 4 weeks by immunohistochemistry analysis. Type of data set: functional, organism-based. The conditions noted are these: dose 5-20 mg/kg.
Data set [9] relates to 4T1. Kind of data set: Antitumor activity against mouse 4T1 cells implanted in BALB/c mouse assessed as decrease in lung TSP-1 expression level at 5 to 20 mg/kg,iv administrated once per week for 4 weeks by immunohistochemistry analysis. Type of data set: functional, organism-based. Particulars: dose 5-20 mg/kg.

As to `COc1cccc2c1C(=O)c1c(O)c3c(c(O)c1C2=O)C[C@@](O)(C(=O)CO)C[C@@H]3O[C@H]1C[C@H](N)[C@H](O)[C@H](C)O1` [DOXORUBICIN], the result in the data set with 4T1 [1] and in the data set on 4T1 [2] was Active. In addition, the Activity entry in data set [3], in data set [4] and in data set [5] was “Toxic” throughout.

`CC(=O)O[C@@]12CO[C@@H]1C[C@H](O)[C@@]1(C)C(=O)[C@H](O)C3=C(C)[C@@H](OC(=O)[C@H](OC(=O)CCC(=O)NCCCC[C@H](NC(=O)CC[C@@H](NC(=O)[C@H](C)NC(=O)/C=C/c4ccc(F)cc4Cl)C(N)=O)C(N)=O)[C@@H](NC(=O)OC(C)(C)C)c4ccccc4)C[C@@](O)([C@@H](OC(=O)c4ccccc4)[C@H]21)C3(C)C`: the Activity entry with 4T1 [6] and in the data set on 4T1 [7] was “Dose-Dependent Effect” throughout. In addition, the result in the data set on 4T1 [8] and in the data set on 4T1 [9] was Active.
